According to PubChem BioAssay AID504513 (The Scripps Research Institute Molecular Screening Center, 2011):
Activity calls are given as the source filed them.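 Rule for the calls: active = PAFAH2 inhibition at least 50% at 0.2 µM with under 50% on each related off-target enzyme; inactive = the rest, including PAFAH2 hits that also hit off-targets.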

What was measured:
Test in all cases: competitive ABPP of PAFAH2 versus anti-target hydrolases – cell lysate, fluorescence, gel-based ABPP, BW5147 T-cell proteome, powder samples, late-stage follow-up (AID 504513);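 note: 0% = DMSO-only band intensity and 100% = blank gel background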
LYPLA1 = settings: BW5147 mouse T-cell proteome, FP-Rh gel ABPP, stronger effect = higher value
Procedure, shortened: (§1)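 Assay system: murine BW5147 T-cell soluble lysate, PAFAH2 and anti-target serine hydrolases / Quantity: 1 mg/mL soluble protein / Schedule: 30 min compound, 30 min probe at 25 °C / Also added: FP-Rh probe at 2 µM / Controls: DMSO high, gel background low / Signal: in-gel fluorescence of probe-labelled bands, integrated optical density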

ESD = settings: BW5147 mouse T-cell proteome, FP-Rh gel ABPP, stronger effect = higher value
Procedure, shortened: as §1

APEH = settings: BW5147 mouse T-cell proteome, FP-Rh gel ABPP, stronger effect = higher value
Procedure, shortened: as §1

[1] = target: Platelet-activating factor acetylhydrolase 2, cytoplasmic (Mus musculus) (UniProt Q8VDG7); settings: FP-Rh gel ABPP, stronger effect = higher value
Procedure, shortened: as §1

ABHD11 = settings: BW5147 mouse T-cell proteome, FP-Rh gel ABPP, stronger effect = higher value
Procedure, shortened: as §1

Measured: inhibition

Chain of Platelet-activating factor acetylhydrolase 2, cytoplasmic (Mus musculus) (Q8VDG7 whole entry, looked up): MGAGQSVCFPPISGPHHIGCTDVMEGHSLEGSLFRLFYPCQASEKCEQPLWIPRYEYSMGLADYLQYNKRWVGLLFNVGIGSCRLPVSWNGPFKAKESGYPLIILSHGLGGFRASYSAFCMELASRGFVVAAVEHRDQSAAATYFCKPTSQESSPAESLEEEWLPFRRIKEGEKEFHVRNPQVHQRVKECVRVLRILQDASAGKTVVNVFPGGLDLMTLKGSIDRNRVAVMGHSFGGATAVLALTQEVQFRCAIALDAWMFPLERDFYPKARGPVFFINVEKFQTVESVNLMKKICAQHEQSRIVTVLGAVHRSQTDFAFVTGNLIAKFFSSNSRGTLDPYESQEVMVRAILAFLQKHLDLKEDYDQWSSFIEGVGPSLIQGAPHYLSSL

CN(C)C(=O)n1ccnn1
0%: LYPLA1; inhibition, at 0.02 µM | LYPLA1; inhibition, at 0.2 µM | ESD; inhibition, at 0.02 µM | ESD; inhibition, at 0.2 µM | APEH; inhibition, at 0.02 µM | APEH; inhibition, at 0.2 µM | [1]; PAFAH2, inhibition, at 0.02 µM | [1]; PAFAH2, inhibition, at 0.2 µM | ABHD11; inhibition, at 0.02 µM | ABHD11; inhibition, at 0.2 µM
inactive: LYPLA1; at 1 µM 0% | ESD; at 1 µM 0% | APEH; at 1 µM 0% | [1]; PAFAH2, at 1 µM 0% | ABHD11; at 1 µM 0%
